Measured values pooled from the literature.
Compare with care: the assays were run in different laboratories.
Observed: cell growth or viability

The IC50 of `O=[N+]([O-])c1cc(I)c(O)c(C=NNc2ccc(Cl)cc2)c1` is reported as 12.3 µM (HEK-293T; MTT; 24 h).
For `COc1ccc(NC(=O)Nc2cccc(-c3cn(Cc4ccc(Br)cc4)nn3)c2)cc1`, the IC50 was 15.9 µM (Huh-7; CCK-8; 72 h).
`CNC(=O)c1cc(Oc2ccc(NC(=O)Nc3ccc(Cl)c(C(F)(F)F)c3)cc2)ccn1` gave an IC50 of 8.78 µM (THLE3; imaging; 72 h).
For `O=c1[nH]cc(F)c(=O)[nH]1`, the IC50 was 17.2 µM (Huh-7; CCK-8; 72 h).
For `CN1CCC(NC2CCc3[nH]c4c(C(N)=O)ccc(-c5ccccc5Cl)c4c3C2)CC1` (centres unmarked), the IC50 was 0.0114 µM (Ramos; 96 h).
`COc1ccc(NC(=O)NCc2cn(Cc3ccc(Br)cc3)nn2)cc1` has an IC50 of greater than 50 µM (Huh-7; CCK-8; 72 h).
`Cc1nc(Nc2ncc(C(=O)Nc3c(C)cccc3Cl)s2)cc(N2CC[C@H](O)C2)n1` has an IC50 of greater than 10 µM (Ramos; ATP luminescence; 72 h).
The IC50 of `COc1cccc2c1C(=O)c1c(O)c3c(c(O)c1C2=O)C[C@@](O)(C(=O)CO)C[C@@H]3O[C@H]1C[C@H](N)[C@H](O)[C@H](C)O1` is reported as 1.39 µM (HEK-293T; MTT; 24 h).
The IC50 of `O=C(Nc1ccc(Cl)cc1)Nc1cccc(-c2cn(Cc3cccc(Br)c3)nn2)c1` is reported as 32.3 µM (Huh-7; CCK-8; 72 h).
`O=C(Nc1ccc(Cl)cc1)Nc1cccc(-c2cn(Cc3ccc(Cl)cc3)nn2)c1` has an IC50 of 13 µM (Huh-7; CCK-8; 72 h).
With `O=[N+]([O-])c1cc(Br)c(O)c(C=NNc2ccc(Br)cc2)c1` the IC50 was 12.3 µM (HEK-293T; MTT; 24 h).
`Cc1nnc(-c2nn(Cc3ccc(Cl)cc3Cl)c3ccccc23)o1` has an IC50 of 41.5 µM (HepG2; 48 h).
The IC50 of `COc1ccc(NC(=O)Nc2ccc(-c3cn(Cc4ccc(C)cc4)nn3)cc2)cc1` is reported as greater than 50 µM (Huh-7; CCK-8; 72 h).
For `O=[N+]([O-])c1cc(Br)c(O)c(C=NNc2ccccc2)c1`, the IC50 was 23 µM (HEK-293T; MTT; 24 h).
`O=C(Nc1cccc(-c2cn(Cc3ccc(Cl)cc3)nn2)c1)Nc1ccccc1Br` has an IC50 of 13.5 µM (Huh-7; CCK-8; 72 h).
The IC50 of `O=[N+]([O-])c1cc(Br)c(O)c(C=NNc2ccc(C(F)(F)F)cc2)c1` is reported as 18 µM (HEK-293T; MTT; 24 h).
The IC50 of `C=CCn1c(=O)c2cnc(Nc3ccc(N4CCN(C)CC4)cc3)nc2n1-c1ccc2c(n1)[C@@](O)(CC)CC2` is reported as 1.52 µM (KURAMOCHI; ATP luminescence; 72 h).
